Screening data (PubChem)
Insulin prom act = activators of insulin promoter-driven GFP, primary screen, imaging, TRM-6 cells (human fetal islet line), eGFP reporter, cell count; plate-scaled: unstimulated 0, stimulated control 100; activation, % at 2 µM; 0.81% of 130,000 active;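 active = activation at 2 µM above a set limit, confirmed on inspection of the cell images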;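 note: share of cells whose green reporter signal exceeds an intensity cutoff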
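Material: TRM-6 insulin promoter–eGFP reporter cells. Buffer or medium: Low-glucose (5.5 mM) medium with tamoxifen. Probe or stimulus: tamoxifen at 0.75 µM added at seeding for reporter induction. Times: tamoxifen pre-incubation 15 h overnight, then compound exposure 48 h at 37 °C. Detection: high-content imaging of fixed cells with Hoechst nuclear stain.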
Active calls of the source: *. This excerpt belongs to a sample that is enriched for hits.

SMILES	Insulin prom act
CCCc1cc(=O)n2[nH]c(NCc3cccs3)nc2n1	3.6
CCNC(=O)NC(=O)C(C)OC(=O)C1CCN(S(=O)(=O)c2ccc(C)c(C)c2)CC1 (stereo unspecified)	107.8
CCOC(=O)C(NC(=O)Nc1ncccn1)(Oc1ccccc1)C(F)(F)F (stereo unspecified)	190.0*
COc1ccc[nH]c1=O	154.5*
CCOC(=O)C1CCN(S(=O)(=O)c2ccc(C)c(C)c2)CC1	206.3*
Cc1ccccc1C(=O)Nc1ccccc1-n1cccc1	1.4
Cc1cc(C(C)(C)C)oc1C(=O)NCCCNC(=O)c1oc(C(C)(C)C)cc1C	-9.5
COc1ccccc1NC(=O)CNS(=O)(=O)c1ccccc1	377.8
CCOC(=O)N1CCC(Nc2c(NCCCN3CCN(C4CCCCC4)CC3)c(=O)c2=O)CC1	-8.3
Cc1ccccc1Oc1cc(-n2ncc(Cl)c(Cl)c2=O)ncn1	270.4*
Cn1cccc1/C=C(/C#N)c1ccc(F)cc1	438.5*
COCCn1c(=S)[nH]c2cc(OC)c(OC)cc2c1=O	4.8
c1ccc(-c2cnc(CSc3ncnc4sccc34)o2)cc1	-5.6
CC(C)(C)c1cc(NC(=O)COC(=O)C2CC2)n(-c2ccccc2)n1	-7.1
CC1C(=O)CC(c2ccco2)NC1c1ccco1 (stereo unspecified)	4.3
CS(=O)(=O)Nc1ccccc1C(=O)N1CCN(c2ccccc2)CC1	-3.6
O=C(Cc1c[nH]c2ccccc12)NC1(C(=O)NC2CCCCC2)CCCCC1	7.1
Cn1ncc(Br)c1C(=O)OCC(=O)Nc1nc(-c2ccccc2)cs1	-9.1
COc1cc2[nH]ccc(=O)c2cc1OC	0.0
Nc1nonc1NC(=O)CSc1nc2ccccc2s1	3.6
Cc1cccc(N(NC(=O)C(C)(C)O)C(=O)c2ccccc2)c1	0.0
CCOc1cccc(N2C(=O)CC(N3CCN(c4ccc(S(=O)(=O)CC)cc4)CC3)C2=O)c1 (stereo unspecified)	80.0*
O=C(NCc1ccco1)C(c1ccccc1)N(Cc1ccccc1)C(=O)Cn1nnc2ccccc21 (stereo unspecified)	64.3
Cc1ccc(C(C(=O)NC2CCCC2)N(C(=O)Cc2cccs2)c2ccc(C)c(C)c2)o1 (stereo unspecified)	7.7
Cc1ccc(-c2nc(N/N=C/c3cccc([N+](=O)[O-])c3)c3ccccc3n2)cc1	1.8
SMILES	Insulin prom act
Cc1nn(Cc2ccc(Cl)cc2Cl)c(C)c1NC(=O)Cn1nc([N+](=O)[O-])c(Cl)c1C	650.0*
CC(C)(C)C(=O)Nc1ccc2oc(-c3cc(F)c(F)cc3Cl)nc2c1	0.0
O=C(c1cc2ccccc2oc1=O)N(Cc1cccs1)C1CCS(=O)(=O)C1 (stereo unspecified)	179.3
O=C(NCc1ccccn1)c1ccc(Br)s1	528.6*
Fc1ccc(COc2ccc(Cl)cc2/C=N/Nc2nc(N3CCCC3)nc(N3CCCC3)n2)cc1	658.3*
O=C(c1cnn2c(C(F)F)cc(-c3ccccc3)nc12)N1CCN2CCCC2C1 (stereo unspecified)	104.5
CCOC(=O)c1ccc(-n2c(C)nc3c(cnn3-c3ccccc3Cl)c2=O)cc1	-6.5
CCN(Cc1nc2ccccc2c(=O)[nH]1)Cc1cc(=O)oc2cc(OC)ccc12	-9.1
O=C(Nc1ccc(N2CCOCC2)nc1)c1ccc(Cl)cc1	-6.7
COC(=O)COn1c(SC(C)C)nc2ccccc2c1=O	6.9
COc1cccc(N(CC(=O)NCCSc2ccc(Cl)cc2)S(C)(=O)=O)c1	93.1*
COc1cc(C(=O)N[C@H](C(=O)NC(C)C23CC4CC(CC(C4)C2)C3)C(C)C)cc(OC)c1OC (stereo partly specified)	-2.9
CCc1ccc2c(c1)/C(=N/OC)C(=O)N2	-7.7
O=C(CCCn1c(=S)[nH]c2cc3c(cc2c1=O)OCO3)NC1CC1	3.8
Fc1ccccc1N1CCN(Cc2nc(-c3ccc(Cl)cc3Cl)no2)CC1	346.7
O=C(NCn1ccc(=O)[nH]c1=S)c1ccccc1	7.7
O=S(=O)(NCc1csc(-c2cccnc2)n1)c1cccs1	50.0
Cc1ccc(F)cc1NC(=O)CN1CCN(c2ccccn2)CC1	2.6
Cc1ccc(S(=O)(=O)N(CC(=O)NN=C2CCN(C)CC2)c2ccc(C(C)C)cc2)cc1	0.0
O=C(CSc1nc2ccccc2o1)N/N=C/c1ccccc1	3.3
CCOC(=O)C1=C(Cn2ccc(C(F)(F)F)n2)NC(=O)NC1c1ccc2c(c1)OCO2 (stereo unspecified)	166.7
O=C(CCCCl)NC(=S)Nc1cc(C(F)(F)F)ccc1N1CCOCC1	-1.6
COc1ccc(OCC(=O)Nc2ccccc2O)cc1	6.9
Cc1cc(C)n(C(=O)c2cccc(S(=O)(=O)N3CCCC3)c2)n1	-3.8
O=C(CCSCCC(=O)NCCN1CCOCC1)NCCN1CCOCC1	-6.9
SMILES	Insulin prom act
COCCCNC(=S)NNC(=O)c1ccccn1	0.0
CCCOc1ccc(C2C(=O)N(C3CCCCCC3)CC(=O)N2Cc2ccco2)cc1OC (stereo unspecified)	0.0
Cc1nn(C(=O)c2ccccc2)c2c1C(=O)CC(C)(C)C2	27.6
COc1ccc(CCC(=O)Nc2nc(-c3ccncc3)cs2)cc1	0.0
CCCCNC(=S)NNC(=O)c1csc(C)c1CC	7.1
CC1(C)Cc2c(ccc3ccccc23)-c2nnc(-c3cccnc3)n21	3.3
CCC(C)N1C(=O)/C(=C/c2c(NCCCOC(C)C)nc3c(C)cccn3c2=O)SC1=S (stereo unspecified)	163.9*
CC1CCN(C(=O)c2ccc(S(=O)(=O)Cc3ccccc3F)c([N+](=O)[O-])c2)CC1	5.4
Cc1cccc(OCC(=O)N/N=C/CC(C)c2ccccc2)c1C (stereo unspecified)	0.0
CCCN1Cc2cccc(C(=O)NC3CCCC3)c2C1=O	-93.8
COc1ccc(CNC(=O)c2cnn3c(C(F)F)cc(C)nc23)cc1OC	50.0
O=C(CSc1nnc(-c2ccco2)n1Cc1ccccc1)OC1CCCCC1	8.3
COc1ccc(/C(N)=N/OC(=O)Cc2ccc(OC)c(OC)c2)cc1	209.7*
CC(C)C(=O)Nc1cccc(S(=O)(=O)c2cccc(NC(=O)C(C)C)c2)c1	487.5*
Brc1ccc2oc3c(N4CCOCC4)ncnc3c2c1	167.7
CCCCCC/C(=N\NS(C)(=O)=O)c1ccccc1	0.0
O=c1c2ccccc2nc2n1CC/C2=C/N1CCN(c2cccc(C(F)(F)F)c2)CC1	-6.1
CCOc1ccccc1NC(=O)Cc1coc2cc(C)ccc12	2.9
CCN(CC)S(=O)(=O)c1ccc(O)c(C(=O)OCC(=O)N(C)Cc2ccccc2)c1	0.0
Cc1ccc2nc(C)c(C(=O)N/N=C/c3cccc([N+](=O)[O-])c3)cc2c1	9.8
Cc1ccnc(SCc2cc(=O)c(OC(=O)c3ccccc3)co2)n1	427.8*
Cc1nnc(SCCN2CCOCC2)c2nn(-c3ccccc3F)c(C)c12	7.7
Cc1cccc(N2CCN(C(=O)CCCn3c(=S)[nH]c4cc5c(cc4c3=O)OCO5)CC2)c1C	0.0
O=C(Cc1ccc(F)cc1)NCC1CCCO1 (stereo unspecified)	6.7
Cc1cc(SCC(=O)c2cc3ccccc3o2)nc2ccccc12	8.3
CCc1cccc(NC(=O)CCSCCC(=O)Nc2cccc(CC)c2)c1	89.7*
CCn1c(Cc2ccccc2)nnc1SCC(=O)Nc1ccc(N2CCOCC2)c(Cl)c1	376.9
O=C(COC(=O)c1ccccc1-c1nc2ccccc2s1)Nc1ccccc1C(F)(F)F	2.9
